Compound activity: PubChem, Johns Hopkins Ion Channel Center
The list is not random: actives were taken first. Their share in the collection is about 2.3%.
TRPC4 block – inhibitors of mouse TRPC4 channel. B-score at 10 µM. AID 2247. HEK293 TRPC4beta/mu-opioid, DAMGO-evoked Fluo4 calcium flux; active compounds read low. 0.39% of 300,000 active. Q9QUQ5;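 active = B-score over 3 SD under the library average, no early fluorescence shift, positive overall ratio signal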
Target sequence (Q9QUQ5 whole entry, looked up): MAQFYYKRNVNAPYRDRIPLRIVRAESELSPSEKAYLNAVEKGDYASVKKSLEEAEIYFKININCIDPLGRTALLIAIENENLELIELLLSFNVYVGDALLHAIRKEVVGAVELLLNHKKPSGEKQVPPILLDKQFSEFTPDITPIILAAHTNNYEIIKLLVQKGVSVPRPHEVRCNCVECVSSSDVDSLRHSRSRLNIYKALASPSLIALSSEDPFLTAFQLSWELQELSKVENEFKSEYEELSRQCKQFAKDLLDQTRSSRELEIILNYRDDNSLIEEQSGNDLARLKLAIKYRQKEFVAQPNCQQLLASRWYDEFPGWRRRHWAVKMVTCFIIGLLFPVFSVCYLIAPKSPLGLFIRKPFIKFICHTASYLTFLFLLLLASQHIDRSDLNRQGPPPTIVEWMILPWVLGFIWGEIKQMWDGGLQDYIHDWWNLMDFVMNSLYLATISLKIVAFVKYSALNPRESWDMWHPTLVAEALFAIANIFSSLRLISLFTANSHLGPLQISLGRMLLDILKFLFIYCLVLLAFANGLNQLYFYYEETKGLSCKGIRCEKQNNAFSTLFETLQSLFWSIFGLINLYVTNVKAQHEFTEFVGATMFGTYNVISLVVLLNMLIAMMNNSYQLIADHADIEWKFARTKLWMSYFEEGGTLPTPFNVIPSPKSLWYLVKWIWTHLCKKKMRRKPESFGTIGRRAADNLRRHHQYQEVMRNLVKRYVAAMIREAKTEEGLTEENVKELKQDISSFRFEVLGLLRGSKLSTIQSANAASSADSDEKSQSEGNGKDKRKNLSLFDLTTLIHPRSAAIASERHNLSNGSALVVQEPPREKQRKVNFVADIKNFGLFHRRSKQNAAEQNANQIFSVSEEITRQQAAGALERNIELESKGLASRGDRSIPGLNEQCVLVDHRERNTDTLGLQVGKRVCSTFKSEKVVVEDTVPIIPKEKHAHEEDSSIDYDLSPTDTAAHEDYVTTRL
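Assay system: TRPC4beta/mu-opioid receptor HEK293 cell line; compound dosing: single concentration per test compound; detection: Fluo4 Ca2+ flux fluorescence; evaluation: per-well B score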
TRPC6 inhibitor – inhibitors of mouse TRPC6 channel. Q61143. HEK293-TRPC6, membrane potential dye, ACh-evoked depolarization; active compounds read low. B-score at 10 µM. 1.1% of 310,000 active;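 active = B-score under library mean minus 3 SD, initial fluorescence not abnormally high, positive integrated signal ratio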;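 note: B-score derived from integrated fluorescence ratio over the kinetic read; more negative B-score means stronger inhibition of depolarization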
TRPC4 potent – allosteric potentiators of mouse TRPC4 channel; Q9QUQ5; HEK293 TRPC4beta/mu-opioid, DAMGO EC20, Fluo-4 Ca2+ flux; active compounds read high; B-score at 10 µM; 0.42% of 310,000 active; AID 2227;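 active = B-score of calcium response area above 5 SD of library B-scores, with initial fluorescence ratio within 5 SD of library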
TRPC4 agonist – activators of mouse TRPC4 channel | Q9QUQ5 | B-score at 10 µM | AID 2237 | 0.49% of 310,000 active | HEK293 TRPC4beta/mu-opioid, Fluo4 calcium fluorescence; active compounds read high;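 active = B-score above 5 SD of library B-scores, and initial fluorescence ratio not above library mean plus 5 SD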;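 note: positive B-score marks a calcium rise read as TRPC4 activation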
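Assay system: HEK293 stable line with TRPC4beta plus mu-opioid receptor; schedule: 45 min room-temperature Fluo4 loading, 110 s read; technique: kinetic Fluo4 calcium fluorescence; evaluation: integrated baseline-normalised fluorescence ratio, converted to per-well B score; controls: buffer (low) and maximal DAMGO (high)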
TRPC6 activator – mouse TRPC6 channel activation; Q61143; HEK293-TRPC6 membrane potential dye fluorescence; active compounds read high; B-score at 10 µM; 0.13% of 310,000 active; AID 2550;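 active = B-score of the integrated fluorescence ratio above library mean plus 3 SD, and starting fluorescence ratio within library mean plus 5 SD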;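 note: higher score means more depolarization so channel activation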
TRPC4 sel inh 2 – second selectivity test of TRPC6 inhibitors: effect on mouse TRPC4; shares compounds with TRPC6 inhibitor; HEK293 TRPC4/MOR, membrane potential dye fluorescence; channel activated by saturating DAMGO dose; inhibition, % at 10 µM; 42% of 920 active;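 active = compounds whose fluorescence signal differed from control wells by over 3 SD, either direction, in both duplicate plates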
TRPC4 spec – tests whether TRPC6 inhibitors also affect mouse TRPC4 | shares compounds with TRPC6 inhibitor | 61% of 920 active | AID 2777 | activity change, negative = inhibition, % at 10 µM | HEK293 TRPC4/mu-opioid, membrane potential fluorescence;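 active = rise or fall in signal beyond 3 SD of buffer-only wells in both replicate plates, either sign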;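 note: integrated kinetic ratio of fluorescence range over baseline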
HEK293 MPD ctr 2-1 – second check of TRPC6 inhibitor effects in parental HEK293 cells; shares compounds with TRPC6 inhibitor; parental HEK293 membrane potential dye fluorescence; maximal acetylcholine challenge after compound addition; signal change vs control, % at 10 µM; 31% of 920 active;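 active = membrane potential signal moving either way by over 3 SD of the maximum-effect control, in both duplicate plates, meaning non-specific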
HEK293 MPD ctr-1 – checks TRPC6 inhibitor effects in parental HEK293 cells | shares compounds with TRPC6 inhibitor | parental HEK293 membrane potential dye fluorescence | membrane potential signal change, % at 10 µM | 60% of 920 active | AID 2780;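 active = membrane potential signal shifting up or down by more than 3 SD of buffer-only wells, on both duplicate plates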
HEK293 MPD ctr-2 – counter-screen for TRPC6 modulators: effect in parental HEK293 cells; shares compounds with TRPC6 inhibitor; membrane potential dye fluorescence; membrane potential signal change, % at 10 µM; 51% of 2,400 active;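 active = membrane potential signal moves up or down beyond 5 SD from buffer-only wells, on both duplicate plates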
HEK293 MPD ctr 2-2 – second check of TRPC6 modulator effects in parental HEK293 cells; shares compounds with TRPC6 inhibitor; membrane potential dye fluorescence; after compound, maximal acetylcholine stimulation; inhibition, % at 10 µM; 14% of 2,400 active;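 active = membrane potential signal drops by more than 5 SD from the mean control signal, in both duplicate plates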
TRPC4 ctr mod – tests whether TRPC6 modulators also affect mouse TRPC4 | AID 488927 | percent change from control (negative = decrease, positive = increase), % at 10 µM | 69% of 2,400 active | HEK293 TRPC4/mu-opioid, membrane potential fluorescence | shares compounds with TRPC6 inhibitor;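 active = membrane potential signal moved up or down beyond 5 SD of buffer control wells, in both duplicate plates, actives on both sides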
TRPC4 ctr inh 2 – mouse TRPC4 off-target activity of TRPC6 modulators, second screen | shares compounds with TRPC6 inhibitor | HEK293 TRPC4/mu-opioid, membrane potential dye fluorescence; stimulated with maximal-effect DAMGO | inhibition, % at 10 µM | 55% of 2,400 active;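 active = drop in membrane potential signal beyond 5 SD of the control wells in both duplicate plates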;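 note: TRPC4 counter screen for TRPC6 hits run under conditions tuned for TRPC6 not TRPC4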
TRPC6 block conf – mouse TRPC6 inhibitor confirmation; shares compounds with TRPC6 inhibitor; HEK293-TRPC6, membrane potential dye, ACh-evoked depolarization; inhibition, % at 10 µM; 43% of 3,300 active;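 active = fluorescence ratio falls more than 5 SD below the full-stimulation control mean, in both duplicate runs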;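 note: integrated fluorescence ratio of peak minus minimum over baseline after agonist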
TRPC6 act conf – mouse TRPC6 activator confirmation. shares compounds with TRPC6 inhibitor. HEK293-TRPC6 membrane potential dye fluorescence, FDSS. activation, % at 10 µM. 11% of 2,800 active. AID 488961;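 active = ratio signal rise beyond 5 SD above unstimulated control wells' mean, seen in both duplicate runs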
Numbers stand for hits; . = inactive; / = no result shown; + = active, no number.

SMILES | TRPC4 block | TRPC6 inhibitor | TRPC4 potent | TRPC4 agonist | TRPC6 activator | HEK293 MPD ctr-2 | HEK293 MPD ctr 2-2 | TRPC4 ctr mod | TRPC4 ctr inh 2 | TRPC6 block conf | TRPC6 act conf | others
COc1cc(-c2c(C#N)c(N)nc3[nH]c(=S)[nH]c(=O)c23)ccc1O | . | . | . | . | . | / | / | / | / | / | /
Cn1c(=Nc2ccc(N3CCOCC3)cc2)ccc2ccccc21 | . | -6 | . | . | . | -76% | . | -16% | . | 41% | .
c1ccc2nc3c(nc2c1)c1ccccc1n3CCN1CCOCC1 | . | -5.1 | . | . | . | . | . | -8.5% | 34% | . | .
COc1cccc(NC(=O)CCCCCN2C(=O)[C@@H]3Cc4ccccc4CN3C2=O)c1 | . | . | . | . | . | / | / | / | / | / | /
CCOC(=O)c1c(C)n(C)c2ccc(OC)c(NC(=O)CN3CCN(Cc4ccccc4)CC3)c12 | . | -5.66 | . | . | . | . | . | 8.5% | 39.0% | . | .
Cn1c(=O)c2c(nc(N3CCCCCC3)n2Cc2cccc3ccccc23)n(C)c1=O | . | -8.83 | 13 | . | . | / | / | / | / | . | . | TRPC4 sel inh 2=.;TRPC4 spec=.;HEK293 MPD ctr 2-1=.;HEK293 MPD ctr-1=.
COC(=O)CNC(=O)Cn1nc(C)c([N+](=O)[O-])c1C | . | . | . | . | . | / | / | / | / | / | /
Oc1cccc(C2c3[nH]c4ccccc4c3CCN2Cc2ccoc2)c1 (configuration not stated) | . | . | . | . | . | / | / | / | / | / | /
COc1ccc(/C=C2/C(=N)N3N=C(CC(=O)N4CCCC4)SC3=NC2=O)cc1 | . | . | . | . | 12 | 163% | . | 24% | . | . | 84%
COc1ccc(-c2cccc(NC(=O)COc3ccc(Cl)cc3)c2)nn1 | . | . | . | . | . | / | / | / | / | / | /
CN(C)c1ccc2nc3ccc(=[N+](C)C)cc-3sc2c1 | . | -14 | . | . | . | -224% | 132% | -36% | 66% | 80% | .
CC(C)C(Sc1nc(-c2ccccc2)cc(-c2ccccc2)c1C#N)C(=O)O (configuration not stated) | . | . | . | . | 13 | 355% | . | 66% | . | . | 126%
NS(=O)(=O)c1ccc(CCNc2ccccc2[N+](=O)[O-])cc1 | . | . | . | . | . | / | / | / | / | / | /
CCOCCCNC(=S)N1CCCN(c2nc3cc(C)ccc3cc2C#N)CC1 | . | -10 | . | . | . | / | / | / | / | 75% | / | TRPC4 sel inh 2=.;TRPC4 spec=.;HEK293 MPD ctr 2-1=.;HEK293 MPD ctr-1=.
CC(=O)/C(C(=N)N1CCN(C(c2ccccc2)c2ccccc2)CC1)=C(\C)O | . | -7 | . | . | . | / | / | / | / | . | . | TRPC4 sel inh 2=.;TRPC4 spec=.;HEK293 MPD ctr 2-1=.;HEK293 MPD ctr-1=.
CC(=O)Nc1c(-c2ccccc2)c2cc(Br)ccc2[nH]c1=O | . | . | . | . | . | / | / | / | / | / | /
COc1ccccc1N(CC(=O)NCCN1CCOCC1)S(=O)(=O)c1ccccc1 | . | . | . | . | . | / | / | / | / | / | /
C=CCn1c(=N)n(CC(=O)c2ccc(Cl)cc2)c2ccccc21 | . | -5.87 | . | . | . | . | . | 35.5% | 93.0% | 57.5% | /
O=C(CC(c1ccccc1O)N1CCCCC1)N1CCCCC1 (configuration not stated) | . | -9.7 | . | . | . | / | / | / | / | 63% | / | TRPC4 sel inh 2=.;TRPC4 spec=3.6%;HEK293 MPD ctr 2-1=.;HEK293 MPD ctr-1=4.8%
NS(=O)(=O)c1ccc(CCNC(=O)COC(=O)/C=C/c2ccc(Cl)cc2)cc1 | . | -5.4 | . | . | . | . | . | . | . | . | .
CCn1c2ccccc2c2cc(NC(=O)CC(C)=O)ccc21 | . | . | . | . | . | / | / | / | / | / | /
Cc1ccc(-n2cc(CNCCCn3ccnc3C)c(-c3ccc(F)cc3)n2)cc1 | . | . | . | . | . | / | / | / | / | / | /
O=C(Nc1ccc2ccccc2c1)c1ccc2[nH]c(=O)c(=O)[nH]c2c1 | . | . | . | . | . | / | / | / | / | / | /
CN(C)c1ccc(NC(=O)CN2CCC(O)(c3ccccc3)CC2)cc1 | . | . | . | . | . | / | / | / | / | / | /
CCn1cnc2c(oc3ccccc32)c1=O | . | . | . | . | . | / | / | / | / | / | /
SMILES | TRPC4 block | TRPC6 inhibitor | TRPC4 potent | TRPC4 agonist | TRPC6 activator | HEK293 MPD ctr-2 | HEK293 MPD ctr 2-2 | TRPC4 ctr mod | TRPC4 ctr inh 2 | TRPC6 block conf | TRPC6 act conf | others
COC(=O)c1cc(OC)c(OC)cc1NC(=S)NC(=O)c1ccco1 | . | . | . | . | . | / | / | / | / | / | /
CC1CN(C(=O)CCC(=O)NCCc2ccccc2)c2ccccc2O1 (configuration not stated) | . | . | . | . | . | / | / | / | / | / | /
CCc1sc(N(C(=O)Cc2ccccc2)c2ccccc2)nc1-c1ccccc1 | . | . | . | . | . | / | / | / | / | / | /
COc1ccc(C(CNC(=O)c2ccc(Cl)c(NC(=O)c3cccs3)c2)N2CCCC2)cc1 (configuration not stated) | . | -6.05 | . | . | . | 105.5% | . | . | 63.5% | 42.5% | /
Clc1ccc(C2Nc3cccc4cccc(c34)N2)cc1 | . | . | . | . | . | / | / | / | / | / | /
CNC(=O)c1c(NC(=O)CCS(=O)(=O)c2ccc(C)cc2)sc2c1CCN(C(=O)OC)C2 | . | . | . | . | . | / | / | / | / | / | /
OC(COc1ccccc1F)CN1CCC(Cc2ccccc2)CC1 (configuration not stated) | . | -5.06 | . | . | . | 155.0% | . | 25.0% | 44.0% | . | /
O=C1c2ccccc2C(=O)c2c1cccc2N1CCCC1 | . | . | . | . | . | / | / | / | / | / | /
Cc1ccc(S(=O)(=O)N2CCC(=O)N(CCOC(=O)Nc3cccc(Cl)c3)CC2)cc1 | . | -10.2 | . | . | 16.1 | . | . | . | . | 108.5% | 160.0%
O=C(C[n+]1cccc2ccccc21)c1ccccc1 | . | . | . | . | . | / | / | / | / | / | /
Cc1oc(-c2ccc(Cl)cc2)nc1CN1CCC(C(=O)N2CCN(Cc3ccccc3)CC2)CC1 | . | . | . | . | 12 | 226% | . | 40% | 68% | . | 129%
